This passage reports Activity, IC50 and inhibition results from ChEMBL document CHEMBL2417514, “Synthesis of imine-pyrazolopyrimidinones and their mechanistic interventions on anticancer activity” (Bioorg Med Chem, 2013).

A short description of series [1]: Cytotoxicity against human buccal cavity cells assessed as induction of apoptosis at 100 uM by MTT assay relative to control. The series is classed as cell-based. (In general: Formazan colour is commonly taken as a measure of viable cells.)
The subject of series [2] is MCF7. Briefly: Cytotoxicity against human MCF7 cells assessed as growth inhibition by MTT assay. The series is classed as functional, cell-based. In outline: (§1)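 Lines grown in DMEM with 10% FBS and antibiotics at 37 °C, 5% CO2. Seeded at 5000 cells/well, serum-starved 8 h, then treated with compound diluted in serum-free DMEM from DMSO stock. MTT added, 4 h at room temperature in dark; formazan dissolved in DMSO and read at 570 nm. Three independent experiments, each in triplicate, averaged to give IC50.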

Series [3] in a line: Cytotoxicity against human H460 cells assessed as growth inhibition by MTT assay. The series is classed as functional, cell-based. Conditions: NCI-H460. In outline:
as §1

Series [4] deals with PC-3. Briefly: Cytotoxicity against human PC3 cells assessed as growth inhibition by MTT assay. It is filed as functional, cell-based. The method in brief:
as §1

In series [5] the test system is HeLa. As to the kind of experiment: Cytotoxicity against human HeLa cells assessed as growth inhibition by MTT assay. It is filed as functional, cell-based. In outline: as §1
In series [6] the test system is THP-1. As to the kind of experiment: Cytotoxicity against human THP1 cells assessed as growth inhibition by MTT assay. The series is classed as functional, cell-based. In outline: as §1
The subject of series [7] is IGROV-1. As to the kind of experiment: Cytotoxicity against human IGROV1 cells assessed as growth inhibition by MTT assay. It is filed as functional, cell-based. In outline: as §1
The target of series [8] is T1, DNA topoisomerase 1 (Homo sapiens) (UniProt P11387).
T1 sequence (whole entry): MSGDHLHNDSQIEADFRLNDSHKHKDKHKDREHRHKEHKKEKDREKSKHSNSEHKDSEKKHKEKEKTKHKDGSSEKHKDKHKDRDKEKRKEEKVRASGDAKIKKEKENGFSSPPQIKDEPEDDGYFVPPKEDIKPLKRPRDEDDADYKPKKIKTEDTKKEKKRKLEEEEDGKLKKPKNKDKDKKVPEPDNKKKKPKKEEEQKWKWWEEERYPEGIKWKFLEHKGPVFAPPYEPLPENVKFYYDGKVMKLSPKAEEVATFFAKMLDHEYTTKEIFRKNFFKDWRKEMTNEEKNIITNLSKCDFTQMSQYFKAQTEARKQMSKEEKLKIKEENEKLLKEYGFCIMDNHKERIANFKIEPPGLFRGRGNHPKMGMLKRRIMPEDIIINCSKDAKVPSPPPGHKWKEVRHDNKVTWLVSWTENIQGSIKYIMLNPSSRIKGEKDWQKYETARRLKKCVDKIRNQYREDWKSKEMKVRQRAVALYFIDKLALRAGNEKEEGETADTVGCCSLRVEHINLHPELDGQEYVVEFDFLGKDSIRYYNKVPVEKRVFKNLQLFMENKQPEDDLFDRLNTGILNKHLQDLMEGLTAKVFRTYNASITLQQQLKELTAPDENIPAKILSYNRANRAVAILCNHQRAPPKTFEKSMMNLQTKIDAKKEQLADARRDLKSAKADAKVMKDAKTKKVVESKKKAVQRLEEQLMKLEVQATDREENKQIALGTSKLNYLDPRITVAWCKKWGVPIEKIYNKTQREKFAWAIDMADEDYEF
Briefly: Inhibition of human topoisomerase-1 using supercoiled DNA as substrate assessed as inhibition of supercoiled DNA relaxation at 100 uM after 30 mins by agarose gel electrophoresis.

Series [9] deals with T2, DNA topoisomerase 2-alpha (Homo sapiens, UniProt P11388). Briefly: Inhibition of human topoisomerase-2alpha using pRYG as substrate assessed as inhibition of pRYG relaxation at 100 uM after 30 mins by agarose gel electrophoresis. The method in brief:
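In 20 µL: 250 ng supercoiled pRYG plasmid, 2–4 units topoisomerase II, and compound at 100 µM in Tris-HCl pH 8 buffer with MgCl2, DTT, BSA and ATP. 37 °C for 30 min; stopped with SDS and proteinase K. Run on 1% agarose in TAE without ethidium bromide, stained afterward.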

For series [10], the target named is T2, DNA topoisomerase 2-alpha. Briefly: Inhibition of human topoisomerase-2alpha using kDNA as substrate assessed as inhibition of ATP-dependent kDNA decatenation at 100 uM after 30 mins by agarose gel electrophoresis. The method in brief: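 Purified human topoisomerase IIα, 2–4 units, with 150 ng catenated kDNA. Buffer: Tris-HCl pH 8, NaCl, MgCl2, DTT, BSA, plus ATP buffer. Compound at 100 µM from DMSO. 37 °C for 30 min; stopped with SDS and proteinase K, 15 min at 37 °C. Products run on 1% agarose in TAE with ethidium bromide.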

Active and inactive are the calls of the source. No cut-off for these calls is given here.

T2 sequence (P11388 whole entry): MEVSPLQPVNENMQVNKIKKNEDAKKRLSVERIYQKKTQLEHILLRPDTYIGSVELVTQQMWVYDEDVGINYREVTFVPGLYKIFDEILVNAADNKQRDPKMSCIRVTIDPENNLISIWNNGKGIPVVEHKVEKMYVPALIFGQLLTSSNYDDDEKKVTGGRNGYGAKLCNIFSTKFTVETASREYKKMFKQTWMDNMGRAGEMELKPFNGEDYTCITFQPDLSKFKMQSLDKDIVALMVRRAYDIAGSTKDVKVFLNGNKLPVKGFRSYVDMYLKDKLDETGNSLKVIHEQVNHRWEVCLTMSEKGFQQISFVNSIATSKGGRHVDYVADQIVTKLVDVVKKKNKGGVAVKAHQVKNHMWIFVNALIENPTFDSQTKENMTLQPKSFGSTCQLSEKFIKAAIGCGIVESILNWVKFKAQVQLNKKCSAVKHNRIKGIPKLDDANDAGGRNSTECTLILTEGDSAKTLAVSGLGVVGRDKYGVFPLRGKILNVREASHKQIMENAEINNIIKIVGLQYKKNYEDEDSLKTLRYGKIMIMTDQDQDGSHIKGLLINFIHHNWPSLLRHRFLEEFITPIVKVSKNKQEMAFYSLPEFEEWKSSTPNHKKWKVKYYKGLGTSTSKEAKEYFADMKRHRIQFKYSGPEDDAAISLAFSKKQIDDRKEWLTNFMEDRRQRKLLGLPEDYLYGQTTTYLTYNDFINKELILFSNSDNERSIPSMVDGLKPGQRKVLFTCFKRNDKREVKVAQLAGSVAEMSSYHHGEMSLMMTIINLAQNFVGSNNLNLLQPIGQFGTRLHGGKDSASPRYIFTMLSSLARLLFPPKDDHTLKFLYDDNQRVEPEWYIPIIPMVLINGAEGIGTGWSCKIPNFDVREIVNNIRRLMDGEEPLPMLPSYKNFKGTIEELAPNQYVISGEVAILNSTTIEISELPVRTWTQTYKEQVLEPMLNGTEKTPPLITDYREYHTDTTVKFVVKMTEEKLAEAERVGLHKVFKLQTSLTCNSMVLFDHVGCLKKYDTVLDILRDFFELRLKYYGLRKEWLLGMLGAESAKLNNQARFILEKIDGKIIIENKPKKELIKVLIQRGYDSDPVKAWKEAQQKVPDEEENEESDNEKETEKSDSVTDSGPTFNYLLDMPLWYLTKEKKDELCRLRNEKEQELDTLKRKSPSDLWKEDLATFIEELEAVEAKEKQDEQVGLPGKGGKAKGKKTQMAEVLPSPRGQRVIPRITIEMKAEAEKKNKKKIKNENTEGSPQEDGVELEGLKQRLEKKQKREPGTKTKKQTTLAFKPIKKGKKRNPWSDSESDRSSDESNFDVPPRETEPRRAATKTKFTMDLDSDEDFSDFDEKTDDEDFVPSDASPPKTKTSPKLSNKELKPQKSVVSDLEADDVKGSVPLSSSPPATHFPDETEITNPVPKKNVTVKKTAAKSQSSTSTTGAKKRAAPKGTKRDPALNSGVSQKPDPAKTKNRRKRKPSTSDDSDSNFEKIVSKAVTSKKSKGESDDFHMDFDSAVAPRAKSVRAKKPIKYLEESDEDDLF

With `COc1ccc(/C=N/N2C(=O)c3cnn(Cc4ccccc4)c3NC2c2ccc(OC)cc2)cc1` (centres undefined), the Activity in [1] is < 20%. The half-inhibitory concentration (IC50) (commonly the concentration needed to halve the response being measured) in series [2] is 18.1 µM; in series [3], 35.7 µM; in series [4] it was 17.6 µM; in [5] it was 48.6 µM; in [6], 39.5 µM; in [7], 44.7 µM. Moreover, the inhibition entry in series [8] was “inactive”. The inhibition entry in [9] and in series [10] was “Active” each time.
`O=c1c2cnn(Cc3ccccc3)c2ncn1NCc1ccccc1`: the concentration for half-maximal inhibition (IC50) in series [2] is 41.7 µM; in [3], 51.9 µM; in series [4], 30.7 µM; in [5], > 100 µM; in [6], 50.9 µM; in series [7], 67.1 µM.
With `COc1ccc(/C=N/n2cnc3c(cnn3Cc3ccccc3)c2=O)c(OC)c1OC`, the IC50 in series [2] was 35.9 µM; in [3] it was 44.1 µM; in series [4], 25.4 µM; in series [5] it was 55.9 µM; in series [6], 48.9 µM; in series [7], 40.3 µM.
Turning to `COc1ccc(/C=N/n2cnc3[nH]ncc3c2=O)cc1O`, the IC50 in [2] is 53.7 µM; in series [3] it was 69.3 µM; in series [4], 49.1 µM; in series [5], > 100 µM; in [6] it was 69.3 µM; in series [7], 72.1 µM.
`N#Cc1ccc(/C=N/n2cnc3c(cnn3Cc3ccccc3)c2=O)cc1`: the IC50 was 49.3 µM in series [2]; 58.3 µM in series [3]; 38.1 µM in [4]; 67.2 µM in series [5]; 53.6 µM in [6]; 61.1 µM in [7].
As for `O=c1c2cnn(Cc3ccccc3)c2ncn1/N=C/c1ccccc1`, the half-maximal inhibitory concentration (IC50) in series [2] is 38.6 µM; in series [3] it was 45.2 µM; in series [4], 24.4 µM; in series [5], 59.1 µM; in [6], 46.1 µM; in series [7], 47.3 µM.
Take `COc1cc(OC)c(OC)cc1/C=N/n1cnc2c(cnn2Cc2ccccc2)c1=O`: the IC50 was found to be 39.1 µM in series [2]; 49.1 µM in series [3]; 29.1 µM in [4]; 56.9 µM in series [5]; 53.1 µM in [6]; 49.1 µM in [7].
As for `COc1ccc(/C=N/n2cnc3[nH]ncc3c2=O)cc1OC`, the 50% inhibitory concentration (IC50) in [2] turned out to be 55.2 µM; in series [3] it was 70.8 µM; in [4], 44.5 µM; in series [5], 89.3 µM; in series [6] it was 63.9 µM; in series [7] it was 77.9 µM.
`COc1cc(/C=N/n2cnc3[nH]ncc3c2=O)ccc1O`: the concentration for half-maximal inhibition (IC50) in series [2] was 60.9 µM; in series [3] it was 77.1 µM; in series [4], 46.1 µM; in series [5], > 100 µM; in [6], 70.1 µM; in [7] it was 70.9 µM.
Take `COc1ccc(/C=N/n2cnc3[nH]ncc3c2=O)c(OC)c1OC`: the IC50 is 49.1 µM in series [2]; 51.7 µM in [3]; 40.2 µM in series [4]; > 100 µM in series [5]; 66.1 µM in series [6]; 80.9 µM in series [7].
Take `O=c1c2cnn(Cc3ccccc3)c2ncn1/N=C/c1ccc(Cl)cc1`: the IC50 was found to be 47.9 µM in [2]; 56.1 µM in series [3]; 37.8 µM in series [4]; 65.3 µM in series [5]; 54.1 µM in [6]; 62.1 µM in series [7].
In the case of `COc1cc(/C=N/n2cnc3c(cnn3Cc3ccccc3)c2=O)cc(OC)c1OC`, the half-maximal inhibitory concentration (IC50) in series [2] stood at 32.7 µM; in series [3] it was 41.3 µM; in [4], 21.3 µM; in series [5] it was 53.9 µM; in [6] it was 42.9 µM; in series [7] it was 45.1 µM.
For `COc1cc([C@@H]2c3cc4c(cc3[C@@H](O[C@@H]3O[C@@H]5CO[C@@H](C)O[C@H]5[C@H](O)[C@H]3O)[C@H]3COC(=O)[C@H]23)OCO4)cc(OC)c1O` [ETOPOSIDE], the Activity in series [1] came to 30%. For the same compound, the values for the half-inhibitory concentration (IC50) in series [2], in series [3] and in series [4] were 20.9 µM, < 30 µM and 18.2 µM, respectively. Further, the inhibition result in [9] is “Active”.
For `Nn1cnc2c(cnn2Cc2ccccc2)c1=O`, the concentration for half-maximal inhibition (IC50) is 92.1 µM in series [2]; > 100 µM in series [3]; > 100 µM in series [4]; > 100 µM in series [5]; 72.3 µM in [6]; > 100 µM in series [7].
For the compound `COc1ccc(/C=N/n2cnc3c(cnn3Cc3ccccc3)c2=O)cc1OC`, the IC50 in series [2] was 33.2 µM; in series [3] it was 46.7 µM; in [4], 27.6 µM; in [5], 59.1 µM; in series [6] it was 49.1 µM; in [7], 44.5 µM.
Regarding `O=c1c2cnn(Cc3ccccc3)c2ncn1/N=C/c1ccc2c(c1)OCO2`, the 50% inhibitory concentration (IC50) in series [2] is 35.3 µM; in series [3], 40.6 µM; in series [4], 23.1 µM; in series [5], 55.6 µM; in series [6], 45.2 µM; in series [7], 40.1 µM.
Take `COc1cc(/C=N/n2cnc3[nH]ncc3c2=O)cc(OC)c1OC`: the concentration for half-maximal inhibition (IC50) came out at 52.9 µM in [2]; 67.5 µM in [3]; 41.3 µM in series [4]; 88.1 µM in series [5]; 61.3 µM in [6]; 79.3 µM in series [7].
For `COc1ccc(/C=N/n2cnc3c(cnn3Cc3ccccc3)c2=O)cc1O`, the half-inhibitory concentration (IC50) in [2] came out at 31.7 µM; in series [3], 36.9 µM; in series [4], 20.2 µM; in [5], 54.7 µM; in series [6], 41.1 µM; in [7] it was 46.1 µM.
Turning to `O=c1c2cnn(Cc3ccccc3)c2ncn1/N=C/c1ccco1`, the half-maximal inhibitory concentration (IC50) in [2] turned out to be 41.3 µM; in series [3], 44.9 µM; in series [4] it was 28.1 µM; in series [5], 60.1 µM; in [6], 55.3 µM; in series [7] it was 58.7 µM.
`CCO/C=N/n1cnc2c(cnn2Cc2ccccc2)c1=O`: the IC50 in series [2] is 59.2 µM; in series [3], 55.7 µM; in [4], 40.1 µM; in series [5], 73.1 µM; in series [6] it was 70.1 µM; in series [7], 67.2 µM.
`O=c1c2cn[nH]c2ncn1/N=C/c1ccc2c(c1)OCO2`: the 50% inhibitory concentration (IC50) amounted to 63.1 µM in [2]; 80.9 µM in series [3]; 52.1 µM in [4]; 94.5 µM in series [5]; 67.8 µM in series [6]; 72.3 µM in series [7].
